Bioassay records from PubChem.
This is a sample that favours compounds with a hit; in the whole collection about 2.1% have one here.
MT stabilize HCS: microtubule stabilizers in HeLa cells. AID 2205. % tubulin-high responders, % at 10 µM. 200,000 tested, 0.83% active. HeLa tubulin immunostaining HCS, 24 h; share of cells brighter than vehicle mean+2SD;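 active means plate Z-score above 3 for both tubulin-high and condensed-nucleus cell shares, with cell loss under 80%, at 10 µM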;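 further: anti alpha tubulin signal scored within the nucleus-defined area of each cell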
Ba/F3 V617F tox: lowers viability of Ba/F3 cells expressing EpoR and JAK2V617F; ATP luminescence; inhibition, % at 5.6 µM; 220,000 tested, 1.1% active; AID 1446;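 active means inhibition above the campaign mean plus 3 SD over all tested compounds, cut at about 24% in these data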;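 further: cytokine-independent growth of Ba/F3 cells driven by EpoR plus mutant JAK2; 0% = DMSO-treated cells and 100% = JAK inhibitor I control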
b-catenin transl: beta-catenin nuclear translocation modulation; HeLa beta-catenin nuclear translocation, immunofluorescence imaging; nuclear translocation activity, % at 5 µM; 190,000 tested, 0.3% active; AID 1665;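 active means nuclear translocation activity above 50% at 5 µM, with a well cell count of 50 or more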;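 further: per-cell ratio of nuclear to cytoplasmic median beta-catenin stain intensity; plate controls were DMSO negative control for no effect and GSK-3 inhibitor IX positive control for full effect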
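Test system: human HeLa cells, endogenous beta-catenin. Times: 24 h compound exposure, 37°C. Measured by: beta-catenin immunofluorescence imaging with DAPI.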
KLF5 inh: suppresses KLF5 promoter-driven expression; AID 1700; DLD-1 KLF5 promoter-luciferase reporter, luminescence; inhibition, % at 5 µM; 290,000 tested, 0.23% active;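 active means inhibition above a per-plate limit of that plate's mean compound inhibition plus 3 SD, cut at about 60% in these data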;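 further: 0% = DMSO wells and 100% = LY294002 at 200 µM; higher means less KLF5 promoter-driven luciferase light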
IEC-6 tox: kills IEC-6 intestinal cells in KLF5 counter-screen. 290,000 tested, 0.78% active. inhibition, % at 5 µM. IEC-6 cytotoxicity, luminescence viability; in the data active means inhibition above about 22%;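 further: 0% = plate median of test compound wells and 100% = cytotoxic reference compound wells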
BaF3 parental: parental Ba/F3 viability inhibition as JAK2V617F counter-screen | 220,000 tested, 1.1% active | inhibition, % at 5.6 µM | AID 1486 | CellTiter-Glo ATP luminescence;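 active means inhibition above a per-campaign cutoff, the mean inhibition of all tested compounds plus 3 SD, cut at about 27% in these data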;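 further: 0% = DMSO wells and 100% = JAK Inhibitor I control wells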
Active calls of the source: *; · = no result given.

SMILES | MT stabilize HCS | Ba/F3 V617F tox | b-catenin transl | KLF5 inh | IEC-6 tox | BaF3 parental
CCC(C)NS(=O)(=O)c1ccc(NC(=O)Cc2ccc(OC)cc2)cc1 (configuration not stated) | 3.6 | 3.7 | 0.3 | 10.4 | 3.4 | 3.9
COc1ccc(OC)c(/C=N/Nc2nncn2/N=C/c2cc(OC)ccc2OC)c1 | 31.5* | 5.6 | · | -22.1 | 19.3 | 5.4
Cc1nc2c3ccccc3n(CCN3CCCCC3)c2s1 | 4.1 | -0.9 | -3.7 | -21.2 | -0.1 | 1.7
CCN(c1ccccc1)S(=O)(=O)c1ccc(Cl)c(NC(=O)CN2CCCCCC2)c1 | · | -3.2 | 0.0 | -35.6 | -3.4 | 0.9
O=C(CCc1ccccc1)Nc1ccncc1 | 2.6 | -2.9 | -0.8 | -15.4 | -2.1 | -3.6
COc1ccccc1-c1cc(C(=O)NCCc2ccccc2)no1 | 20.9* | -2.6 | · | -81.8 | 8.4 | 0.6
COc1cc2c(cc1OC)C(C)N(C(=O)CCN1C(=O)C3C4C=CC(C4)C3C1=O)CC2 (configuration not stated) | 4.4 | -1.2 | -1.3 | -32.0 | -4.1 | 5.0
O=C(CN1C(=O)c2ccccc2S1(=O)=O)NCc1ccco1 | 2.2 | -1.2 | 0.0 | -33.5 | 1.7 | 4.1
CCCCCCCCCCCCCCCCn1cc[n+](CC(C)=O)c1 | 58.3 | 67.9* | 25.2 | 1.9 | 1.8 | 74.7*
CCc1ccc(CN(C)C(=O)C2CCC(=O)N(CCCN3CCCC3=O)C2)cc1 (configuration not stated) | · | · | · | -10.3 | -2.1 | ·
O=C(Nc1cccc(Cl)c1)C1C2CCC3C(CCC21)C3(Cl)Cl (configuration not stated) | 3.7 | -5.2 | -2.3 | -11.0 | 7.5 | 2.5
COc1cc(/C=N/Nc2nncn2/N=C/c2ccc(O)c(OC)c2)ccc1O | 3.0 | 3.2 | -3.4 | -55.1 | 8.5 | 5.8
CN(CC1CCCO1)S(=O)(=O)c1ccc(C(=O)Nc2ccccc2F)cc1 (configuration not stated) | · | · | · | -21.6 | -6.1 | ·
N#CC1=C(N)C(C#N)(C#N)[C@H](c2c(F)cccc2F)[C@H]2CC3(CC=C12)OCCO3 | 25.5* | 0.3 | -2.5 | -8.1 | 5.5 | 4.5
CCCCCCCCOC(=O)C[N+](C)(C)C/C=C(/C)Cl | 1.9 | 31.5* | 1.8 | -19.0 | -4.1 | 52.9*
O=C(NN1C(=O)C2C3c4ccccc4C(c4ccccc43)C2C1=O)c1ccc(Cl)cc1 (configuration not stated) | 3.1 | -1.6 | -1.5 | -46.3 | -1.6 | 5.6
O=C(/C=C/c1cn(-c2ccccc2)nc1-c1cccnc1)c1ccco1 | 12.0* | 15.8 | 7.5 | -18.4 | 4.3 | 6.5
CSc1ccccc1NC(=O)CN(C)S(=O)(=O)c1ccc(F)cc1 | 1.8 | -3.0 | · | -12.8 | -4.8 | 2.5
CSc1nc(C)c2c(n1)N(c1ccc(O)cc1)CC2 | 1.7 | 0.5 | 0.9 | 6.4 | -8.1 | 6.6
CCn1ncc(/C=N\NC(=O)c2cc(-c3ccc(C)cc3C)nc3ccccc23)c1C | 44.2* | 0.6 | -2.6 | -30.9 | -1.4 | 2.6
Cc1ccc2cccc(Oc3ccc([N+](=O)[O-])cc3[N+](=O)[O-])c2n1 | 15.8* | 1.6 | · | -16.6 | -3.1 | 2.0
COc1ccc(N/C=C/C(=O)c2sc(-c3ccccc3)nc2C)cc1 | 52.3* | -2.8 | · | -41.2 | 3.0 | 3.4
CCOC(=O)/C(=N\Nc1ncnc2ccccc12)c1ccc(C)cc1 | · | · | · | -115.8 | 13.7 | ·
Cc1cc(NC(=O)CCC(=O)N(c2ccccc2F)C(C(=O)NC2CCCC2)c2ccccc2)no1 (configuration not stated) | · | · | · | 2.3 | -0.3 | ·
Nc1ncnc2c1ncn2[C@@H]1O[C@H](CO)C[C@@H]1O | · | -3.8 | -4.2 | 8.5 | 65.9* | 6.0
SMILES | MT stabilize HCS | Ba/F3 V617F tox | b-catenin transl | KLF5 inh | IEC-6 tox | BaF3 parental
CC1(C)Cc2c(c(-c3ccccc3Cl)[nH]c(=O)c2C#N)CO1 | 4.2 | 1.1 | 0.2 | -11.4 | 4.7 | 3.8
COc1cc(NC(=O)c2cc(-c3cccs3)on2)cc(OC)c1OC | 54.0* | -1.2 | 2.1 | -4.8 | 17.1 | 3.2
O=C1CN(C(=O)c2c(F)cccc2F)C(c2ccc(F)cc2)c2cc(F)ccc2N1 (configuration not stated) | · | · | · | -6.3 | 6.8 | ·
CCOC(=O)c1ccc(NC2c3ccccc3C(=O)N2c2ccc(C)cn2)cc1 (configuration not stated) | 3.2 | 3.1 | · | -42.9 | -0.6 | 7.8
C=CCNc1nc2c(c(=O)n(C)c(=O)n2C)n1CCCCCC | 2.3 | 40.0* | 0.5 | -36.9 | 6.0 | 54.9*
CSc1ccc(/C=N/NC(=O)c2ccccc2Cl)cc1 | 15.3* | 2.5 | 3.2 | -65.3 | 10.6 | 2.6
COC(=O)c1cn(C(=O)c2ccccc2Cl)c2ccccc12 | 17.8* | -1.1 | 11.4 | -12.0 | 2.5 | 4.5
CCOC(=O)Cn1c(=O)c(-c2cc(Br)ccc2N)nc2ccccc21 | · | 46.9* | 2.5 | -19.5 | 12.6 | 87.6*
COc1ccc(C(=O)N2CCN(c3ccc([N+](=O)[O-])c(NCCc4ccc(OC)c(OC)c4)c3)CC2)cc1 | 2.6 | 6.1 | 1.7 | -20.2 | 1.1 | 11.8
Cc1ccc2c(c1)Oc1ccc(NC(=O)CCl)cc1C(=O)N2 | 7.1 | 85.3* | -0.5 | 2.5 | 15.5 | 82.9*
CCC(C)[C@H](NC(=O)NC(C)C)C(=O)O (some centres not stated) | 2.5 | 2.6 | 0.1 | -14.4 | 1.4 | 91.8*
CC(C)n1cc(/C=C2\NC(=O)N(c3cccc(Cl)c3)C2=O)c2ccccc21 | 22.0* | -1.7 | · | -7.7 | 2.4 | 4.5
O=C(OCC(=O)N1CCCc2ccccc21)c1cc(Cl)ccc1O | · | · | · | -41.3 | -2.5 | ·
COc1ccc(CC(=O)NCC(C)(C)N2CCOCC2)cc1 | · | · | · | 0.7 | -5.0 | ·
Cc1ccc2[nH]c(C)cc(=S)c2c1 | 23.1* | 0.1 | 1.9 | -29.0 | -1.2 | 3.9
C/C(=N\NC(=O)CC1N=C(Cc2ccccc2)NNC1=O)c1ccc(C)cc1 (configuration not stated) | 30.8* | -2.0 | -0.1 | 4.3 | -11.6 | 2.0
Nc1c(N=Nc2ccccc2F)c(=O)[nH]n1-c1ccccc1 | 2.3 | 3.8 | · | -42.4 | 5.2 | 7.0
COCCNc1nc2c(c(=O)n(C)c(=O)n2C)n1Cc1cccc(C)c1 | 1.3 | 45.0* | · | -10.0 | 1.1 | 43.5*
Clc1ccccc1/C=N/Nc1cc(N2CCOCC2)ncn1 | · | · | · | -134.1 | -24.5 | ·
COc1ccc(N2CCc3c(C)nc(SC)nc32)cc1 | 16.6* | 1.0 | -1.6 | -0.1 | -8.7 | 8.2
C=CC[n+]1c(/C=C2\C=Cc3cc(C)ccc3N2CC)ccc2ccccc21 | 12.4 | 100.3* | -1.9 | 6.9 | 40.8* | 80.4*
CC1(C)Cc2nc3sc4c(SCC(=O)O)ncnc4c3cc2CO1 | · | 0.3 | 0.2 | 27.0 | -3.3 | -0.5
O=c1oc2ccccc2c(Nc2cccc3ccccc23)c1[N+](=O)[O-] | 0.6 | 0.2 | -0.4 | 20.2 | 10.0 | 5.9
COc1cccc(C2=CC(c3ccc(N(C)C)cc3)n3nnnc3N2)c1 (configuration not stated) | 41.6* | 2.0 | -3.7 | -21.1 | -1.4 | 0.7
